# Assay results published in PubChem BioAssay AID651628 (The Scripps Research Institute Molecular Screening Center, 2012).
# Calls of active or inactive are those of the source.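 Rule for the calls: active = at least one off-target enzyme showing weaker fluorescent probe labeling in any proteome panel; inactive = no off-target enzyme affected in any panel.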
# Test system: Soluble Proteome
# Assay: anti-target inhibition in MCF7 proteome, late-stage follow-up, selectivity assay for PAD4 inhibitor project, cell lysate, gel-based fluorescence, soluble and membrane fractions (AID 651628)
# Conditions: CA-Rh gel-based ABPP, anti-target count, at 50 µM, active compounds read high
# Outline: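 System: MCF7 soluble or membrane proteome; amount: proteome protein concentration of 1 mg/ml; technique: in-gel fluorescence after SDS-PAGE; medium: DPBS; controls: DMSO-only reference; doses: compound at 10 or 50 µM; probe or stimulus: Chloroacetamide-rhodamine (CA-Rh) labelling probe, 10 µM; timing: compound pre-incubation 1 h, then probe labelling 1 h, both 25 °C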
row,Structure (SMILES),number of anti-targets
1,COC1=C(I)C(=O)c2nc(C#N)ccc2C1=O,> 5 (active)
2,O=C1C(O)=C(O)C(=O)c2ncccc21,3 (active)
3,COC1=C(N)C(=O)c2nc(-c3nc(C(=O)O)c(C)c(-c4ccc(OC)c(OC)c4O)c3N)ccc2C1=O,0 (inactive)
4,O=C1C=C(Br)C(=O)c2ncccc21,> 5 (active)
5,NC1=CC(=O)c2ccc(-c3ccccn3)nc2C1=O,0 (inactive)
6,COC(=O)c1nc(C(=O)OC)c(NC(C)=O)c(-c2ccccc2Br)c1C,0 (inactive)
7,COC1=C(Br)C(=O)c2nc(-c3ccccn3)ccc2C1=O,> 5 (active)
8,COC1=C(N)C(=O)c2ncccc2C1=O,0 (inactive)
9,NC1=CC(=O)c2cccnc2C1=O,0 (inactive)
10,NC1=CC(=O)c2ccc(-c3cccc(C(=O)O)n3)nc2C1=O,0 (inactive)
11,COC1=C(Br)C(=O)c2ncccc2C1=O,> 5 (active)
12,COC(=O)c1cccc(-c2ccc3c(n2)C(=O)C(N)=CC3=O)n1,0 (inactive)
13,COC(=O)c1cccc(-c2ccc3c(n2)C(=O)C(Br)=CC3=O)n1,0 (inactive)
14,COC1=CC(=O)c2nc(C#N)ccc2C1=O,> 5 (active)
